This passage reports inhibition results from PubChem BioAssay AID463132 (The Scripps Research Institute Molecular Screening Center, 2010).

The inhibition is the relative decrease from the control value, in per cent.

This test addresses Protein phosphatase methylesterase 1 (Homo sapiens) (UniProt Q9Y570). Description: PME-1 inhibitors blocking PP2A demethylation, late-stage follow-up, HeLa cells, western blot, powder samples (AID 463132). The following applies: demethylated PP2A western blot, 1 h, at 0.5 µM, active compounds read high. The gist of the method:
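Assay system: HeLa cells, endogenous PME-1 / Timing: 1 h compound treatment, 37 °C / Signal: chemiluminescent Western blot with HRP antibody to demethylated PP2A C-terminus / Evaluation: percent inhibition of demethylated PP2A band density versus controls / Controls: high DMSO cells, low empty blot region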
(In general: Immunoblotting shows a protein as a band on a membrane.)

Chain of Protein phosphatase methylesterase 1 (Homo sapiens) (Q9Y570 whole entry, looked up): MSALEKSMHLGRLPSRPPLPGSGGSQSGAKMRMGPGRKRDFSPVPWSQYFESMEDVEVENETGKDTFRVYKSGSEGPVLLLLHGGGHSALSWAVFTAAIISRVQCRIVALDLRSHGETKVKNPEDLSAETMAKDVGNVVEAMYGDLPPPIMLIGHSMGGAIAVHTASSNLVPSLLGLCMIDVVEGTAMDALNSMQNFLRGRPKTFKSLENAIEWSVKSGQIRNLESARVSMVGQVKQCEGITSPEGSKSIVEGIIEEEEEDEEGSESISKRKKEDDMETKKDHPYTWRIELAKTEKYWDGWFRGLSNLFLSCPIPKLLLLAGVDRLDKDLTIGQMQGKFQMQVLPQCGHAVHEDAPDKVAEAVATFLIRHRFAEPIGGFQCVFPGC

With `COC(=O)N1C(=O)[C@](c2ccccc2)(C2CCCCC2)N1C(=O)OC`, the inhibition was 85%.

Turning to `COC(=O)N1C(=O)[C@](c2ccccc2)(C2CCCC2)N1C(=O)OC`, the inhibition was 85%.
